According to ChEMBL document CHEMBL4118168, “Synthesis and structure-activity relationship studies of MI-2 analogues as MALT1 inhibitors” (Bioorg Med Chem, 2018):
Activity calls are given as the source filed them. The rule behind the calls is not given here.

System: Toledo
Experiment: Antiproliferative activity against human Toledo cells after 48 hrs by CCK8 assay
Type: functional, cell-based

Row | SMILES | IC50 [nM]
1 | COCCOc1nc(-c2ccc(Cl)cc2)n(-c2ccc(NC(=O)CCl)cc2)n1 | 1720
2 | O=C(CCl)Nc1ccc(-n2nc(OCCN3CCOCC3)nc2-c2ccc(Cl)c(Cl)c2)cc1 | 470
3 | COCCOc1nc(-c2ccc(Cl)c(Cl)c2)n(-c2ccc(NC(=O)CCl)cc2)n1 | 800
4 | O=C(CCl)Nc1ccc(-n2nc(OCCc3cn(-c4ccccc4)nn3)nc2-c2ccc(Cl)c(Cl)c2)cc1 | 380

Molecular target: T1, Mucosa-associated lymphoid tissue lymphoma translocation protein 1 (Homo sapiens) (UniProt Q9UDY8)
T1 sequence (whole entry): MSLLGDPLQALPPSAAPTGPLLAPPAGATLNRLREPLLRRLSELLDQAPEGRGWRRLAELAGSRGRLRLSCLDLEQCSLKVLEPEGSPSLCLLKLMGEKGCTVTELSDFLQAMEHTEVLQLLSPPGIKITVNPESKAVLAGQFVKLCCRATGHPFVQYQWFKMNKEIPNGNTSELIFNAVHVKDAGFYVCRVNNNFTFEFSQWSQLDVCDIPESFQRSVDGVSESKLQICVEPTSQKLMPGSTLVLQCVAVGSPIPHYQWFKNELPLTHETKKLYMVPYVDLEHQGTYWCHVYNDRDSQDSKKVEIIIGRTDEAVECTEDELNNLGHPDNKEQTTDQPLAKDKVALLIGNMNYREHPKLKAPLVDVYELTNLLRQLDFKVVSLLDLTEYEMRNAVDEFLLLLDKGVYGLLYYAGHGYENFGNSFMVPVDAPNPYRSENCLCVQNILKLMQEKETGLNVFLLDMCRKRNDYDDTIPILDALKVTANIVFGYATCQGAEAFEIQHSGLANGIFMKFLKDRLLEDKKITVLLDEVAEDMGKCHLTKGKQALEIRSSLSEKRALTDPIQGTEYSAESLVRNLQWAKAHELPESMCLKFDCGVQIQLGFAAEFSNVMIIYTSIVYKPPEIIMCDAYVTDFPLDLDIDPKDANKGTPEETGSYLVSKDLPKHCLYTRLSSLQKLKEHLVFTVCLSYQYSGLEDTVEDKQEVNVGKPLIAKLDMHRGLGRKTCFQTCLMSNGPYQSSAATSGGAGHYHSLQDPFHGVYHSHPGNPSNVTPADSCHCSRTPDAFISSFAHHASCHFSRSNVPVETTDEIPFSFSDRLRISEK
Experiment: Inhibition of MALT1 in PMA/ionomycin-stimulated human Jurkat T cells assessed as reduction in RelB cleavage at 2 uM pretreated for 4 hrs followed by 1 hr incubation with protease inhibitor MG132 and subsequent PMA/ionomycin-stimulation measured after 1 hr by Western blot analysis
Type: cell-based
In short: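 Jurkat T cells in RPMI 1640 with 10% FBS, seeded at 9×10^5 cells/well, treated with compound or DMSO for 4 h, then 1 h with MG132 (10 μM), then stimulated with PMA. RelB cleavage as the read-out of MALT1 activity, detected by Western blot.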

Row | inhibition | SMILES
5 | Active | COCCOCCOc1nc(-c2ccc(Cl)c(Cl)c2)n(-c2ccc(NC(=O)CCl)cc2)n1
6 | Active | COCC(C)Oc1nc(-c2ccc(Cl)c(Cl)c2)n(-c2ccc(NC(=O)CCl)cc2)n1 (stereo not given)
7 | Active | O=C(CCl)Nc1ccc(-n2nc(OCC(O)CO)nc2-c2ccc(Cl)c(Cl)c2)cc1 (stereo not given)
8 | Active | O=C(CCl)Nc1ccc(-n2nc(OCCCO)nc2-c2ccc(Cl)c(Cl)c2)cc1
9 | Active | COCCOc1nc(-c2ccc(NC(=O)CCl)cc2)n(-c2ccc(Cl)c(Cl)c2)n1
10 | Active | O=C(CCl)Nc1ccc(-n2nc(OCCc3cn(-c4ccccc4)nn3)nc2-c2ccc(Cl)c(Cl)c2)cc1
